# Measured values taken from ChEMBL document CHEMBL5620402, “Development of submicromolar 17β-HSD10 inhibitors and their in vitro and in vivo evaluation” (Eur J Med Chem, 2023).
# Tests used:
# [1] = Inhibition of complex II linked mitochondrial respiration in isolated pig brain mitochondria by O2k respirometry; set-up: species or system Sus scrofa
# How it was run: (§1)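 Respirometry (Oxygraph-2k) of purified pig brain cortex mitochondria in state 3. Substrates were malate + pyruvate + ADP (Complex I) or ADP + rotenone + succinate (Complex II). One chamber was titrated with compound (10–20 concentrations, final 1.25–500 μM) and the other with DMSO; rates were expressed relative to DMSO. IC50 came from four-parameter logistic fits.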
# [2] = biological target: T1, 3-hydroxyacyl-CoA dehydrogenase type-2 (Homo sapiens) (UniProt Q99714); assay: Inhibition of recombinant 17beta-HSD10 (unknown origin) expressed in Escherichia coli BL21 (DE3) assessed as residual activity at 1 uM using acetoacetyl-CoA as substrate by SAAC method relative to control
# T1 sequence (whole entry): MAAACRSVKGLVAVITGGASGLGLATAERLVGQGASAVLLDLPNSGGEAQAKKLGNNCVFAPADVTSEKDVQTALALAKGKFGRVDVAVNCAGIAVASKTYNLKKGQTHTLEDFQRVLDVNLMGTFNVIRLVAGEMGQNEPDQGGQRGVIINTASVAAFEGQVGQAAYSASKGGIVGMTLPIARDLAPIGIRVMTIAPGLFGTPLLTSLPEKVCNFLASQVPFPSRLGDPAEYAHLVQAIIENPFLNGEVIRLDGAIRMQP
# How it was run: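 Recombinant 17β-HSD10 from E. coli BL21(DE3), 0.15 μg, was mixed with 320 μmol/L NADH in Tris-HCl pH 7.4 assay buffer. It was preincubated 5 min at 37 °C with 1 or 10 μM inhibitor or vehicle, then 320 μmol/L acetoacetyl-CoA was added. A340 was followed for 5 min. Residual activity is % of control, triplicate mean ± SD, with t-test versus control.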
# [3] = Aqueous solubility, logS of the compound at pH 7.4 phosphate buffer by nephelometry assay; format: physicochemical
# How it was run: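 Nephelometry of compound suspensions in phosphate buffer pH 7.4. Stock was 160 μg/mL, sonicated and auto-diluted over 0–160 μg/mL, with higher stocks (640 μg/mL, 2.54 mg/mL) used if needed. Wells were shaken 30 s and laser-scanned. Solubility was derived by segmental linear regression.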
# [4] = PBS buffer - Octanol distribution coefficient, logD of the compound at pH 7.4 by UHPLC-DAD-MS analysis; format: physicochemical
# How it was run: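 Compound (0.25 mg) was put into 500 μL of a 1:1 water–octanol (logP) or PBS pH 7.4–octanol (logD) mixture. Samples were shaken 30 min and centrifuged 10 min at 10,000 rcf. Each phase was quantified by UHPLC-DAD-MS against calibration lines.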
# [5] = biological target: T2, Amine oxidase [flavin-containing] B (Sus scrofa, UniProt Q6PLK3); assay: Inhibition of pig brain mitochondrial MAO-B using [14C]PEA as substrate incubated for 60 mins by liquid scintillation counting analysis; format: mitochondria, Mitochondria
# T2 sequence (Q6PLK3 whole entry): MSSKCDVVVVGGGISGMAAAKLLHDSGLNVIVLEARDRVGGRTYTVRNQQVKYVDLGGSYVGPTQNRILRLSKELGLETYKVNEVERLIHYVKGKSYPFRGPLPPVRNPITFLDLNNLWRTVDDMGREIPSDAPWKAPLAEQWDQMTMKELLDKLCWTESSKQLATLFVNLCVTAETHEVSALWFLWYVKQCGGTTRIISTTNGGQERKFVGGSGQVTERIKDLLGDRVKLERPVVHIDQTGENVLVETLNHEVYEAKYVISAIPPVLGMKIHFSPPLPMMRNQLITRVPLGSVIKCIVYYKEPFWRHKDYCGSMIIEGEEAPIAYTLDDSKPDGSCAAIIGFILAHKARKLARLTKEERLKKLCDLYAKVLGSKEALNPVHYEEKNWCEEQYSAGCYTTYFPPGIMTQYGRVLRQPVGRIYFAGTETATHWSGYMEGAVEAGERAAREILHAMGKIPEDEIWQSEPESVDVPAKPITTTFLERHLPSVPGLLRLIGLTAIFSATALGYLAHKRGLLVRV
# How it was run: (§2)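 Pig brain mitochondria were preincubated with drug at 5–7 concentrations (1–1000 μM) for 60 min at 37 °C. Radiolabelled substrate was then added: [3H]5-HT for MAO-A (20 min) or [14C]PEA for MAO-B (1 min). The aldehyde product was counted by liquid scintillation. IC50 came from four-parameter logistic fits; mean ± SE of ≥2 runs.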
# SH-SY5Y = assay: Cytotoxicity against human SH-SY5Y cells assessed as change in ATP level at 10 uM measured after 48 hrs by CellTiter-Glo assay; format: toxicity, cell-based
# How it was run: (§3)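 HEK293 or SH-SY5Y cells in DMEM with 10% FBS, 2 mM glutamine and NEAA were seeded at 7,500 cells per well and grown 24 h. They were then exposed to 1 or 10 μM compound (final 1% DMSO) for 48 h. ATP was read by CellTiter-Glo luminescence after CellTox Green, normalised to 1% DMSO and 100 μM valinomycin controls. At least two experiments in tetraplicate.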
# [6] = Inhibition of complex I linked mitochondrial respiration in isolated pig brain mitochondria by O2k respirometry; set-up: species or system Sus scrofa; how it was run: as §1
# [7] = biological target: T3, Amine oxidase [flavin-containing] A (Sus scrofa, UniProt Q6Q2J0); assay: Inhibition of pig brain mitochondrial MAO-A using [3H]5-HT as substrate incubated for 60 mins by liquid scintillation counting analysis; format: mitochondria, Mitochondria; how it was run: as §2
# T3 sequence (Q6Q2J0 whole entry): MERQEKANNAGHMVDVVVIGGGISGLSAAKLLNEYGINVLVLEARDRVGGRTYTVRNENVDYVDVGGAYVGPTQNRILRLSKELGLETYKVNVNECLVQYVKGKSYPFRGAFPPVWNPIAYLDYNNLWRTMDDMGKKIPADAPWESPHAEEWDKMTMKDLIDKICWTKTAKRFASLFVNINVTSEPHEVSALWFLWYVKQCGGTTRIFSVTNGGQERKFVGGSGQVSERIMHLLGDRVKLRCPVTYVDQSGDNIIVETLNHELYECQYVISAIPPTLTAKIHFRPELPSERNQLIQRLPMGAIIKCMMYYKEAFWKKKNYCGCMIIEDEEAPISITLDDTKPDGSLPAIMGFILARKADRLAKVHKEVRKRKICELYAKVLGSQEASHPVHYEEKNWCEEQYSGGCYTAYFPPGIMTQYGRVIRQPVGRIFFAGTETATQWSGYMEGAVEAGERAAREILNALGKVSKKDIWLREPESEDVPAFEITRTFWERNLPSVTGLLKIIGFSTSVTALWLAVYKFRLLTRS
# HEK293 = assay: Cytotoxicity against human HEK293 cells assessed as change in ATP level at 1 uM measured after 48 hrs by CellTiter-Glo assay; format: toxicity, cell-based; conditions: hek293, 48 h; how it was run: as §3
# [8] = Dissociation constant, pKa of compound using buffers of given pH (range from 3.0 to 11.5) by UV-VIS spectrophotometry; format: physicochemical
# How it was run: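 Compound (10 μL of 1 mg/mL) was put into 490 μL of buffers spanning pH 3.0–11.5 in 0.5-unit steps. UV spectra were scanned at 200–400 nm and 20 °C. pKa was fitted from the sigmoidal absorbance of the dissociated form versus pH.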
# Sus scrofa = organism: Sus scrofa; assay: Inhibition of pig brain mitochondrial Complex II and III assessed as antimycin A-sensitive rate of cytochrome c reduction upon addition of succinate by measuring activity by spectrophotometric ally method (reference value: 100 + /- 5.6%); set-up: scale not given: the % may be the effect or the level left; conditions: Mitochondria
IC50 [1] [µM],Activity [2] [%],logS0 [3],logD [4],IC50 ([5]; read-out: IC50) [µM],IC50 ([7]; read-out: IC50) [µM],pKa [8],IC50 [7],Activity (Sus scrofa) [%],IC50 [5],Compound,Activity (SH-SY5Y),IC50 [6] [µM],Activity (HEK293)
260,50,-4.36,0.75,81,85,9.75,,,,O=C(Nc1ccc(O)c(Cl)c1)Nc1nc2ccc(C(=O)O)cc2s1,Non-Toxic,93,Non-Toxic
,50,-4.78,3.34,84,,9.35,Not Active,99.7,,NC(=O)c1ccc2nc(NC(=O)Nc3ccc(O)c(Cl)c3)sc2c1,Non-Toxic,88,Non-Toxic
98,39.8,-4.48,5.06,,79,11.2,,52.2,Not Active,COc1ccc2nc(NC(=O)Nc3ccc(O)c(C(F)(F)F)c3)sc2c1,Toxic,28,Non-Toxic
27,49.5,-4.55,3.35,120,5.8,9.83,,97.4,,CC(=O)Nc1ccc2nc(NC(=O)Nc3ccc(O)c(Cl)c3)sc2c1,Non-Toxic,36.4,Non-Toxic
